Laboratory results reported in article PMC11904481 (ESMO Open, 2025).
Where two headings read alike, the source gives them in different places.

Legend:
[1] = tested on: patients with locally advanced unresectable or metastatic, relapsed and/or refractory nonhematological malignancies; assay: Phase I dose escalation: MTD / DLT determination; type: in vivo, human
In short: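 I.v. test compound started at 0.45 mg/kg weekly in 28-day cycles (1 h infusion). Accelerated titration used single-patient cohorts with 100% increments up to 3.6 mg/kg, then 3 + 3 cohorts above 3.6 mg/kg. Schedule 2: weekly, 4 h infusion (minimum 2 h). Schedule 3: days 1, 4, 8 (later also 11, 15) of 21-day cycles, ≥4 h infusion, ≥6 h for doses >9.6 mg/kg. MTD/RP2D derived from DLTs.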

[2] = Phase I plasma pharmacokinetics; type: in vivo, human
[3] = tested on: patients with locally advanced unresectable or metastatic, relapsed and/or refractory nonhematological malignancies; assay: Phase I clinical activity; type: in vivo, human
In short: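 Open-label multicenter dose escalation in adults with MAPK-altered or 11q-AMP solid tumors. The test compound was given i.v. on three schedules: weekly per 28-day cycle at 0.45-5.4 mg/kg (1-2 h infusion) or 4.8-9.6 mg/kg (4 h); or on days 1, 4, 8 (±11, 15) per 21-day cycle at 3.6-11.3 mg/kg. Investigator assessed response by RECIST v1.1. Evaluable patients had ≥1 dose plus baseline and ≥1 post-treatment tumor assessment.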

[4] = biological target: human ether-a-go-go-related gene (hERG) potassium channel (Homo sapiens, UniProt Q12809); assay: hERG potassium channel inhibition; type: biochemical
human ether-a-go-go-related gene (hERG) potassium channel, sequence (Q12809 whole entry): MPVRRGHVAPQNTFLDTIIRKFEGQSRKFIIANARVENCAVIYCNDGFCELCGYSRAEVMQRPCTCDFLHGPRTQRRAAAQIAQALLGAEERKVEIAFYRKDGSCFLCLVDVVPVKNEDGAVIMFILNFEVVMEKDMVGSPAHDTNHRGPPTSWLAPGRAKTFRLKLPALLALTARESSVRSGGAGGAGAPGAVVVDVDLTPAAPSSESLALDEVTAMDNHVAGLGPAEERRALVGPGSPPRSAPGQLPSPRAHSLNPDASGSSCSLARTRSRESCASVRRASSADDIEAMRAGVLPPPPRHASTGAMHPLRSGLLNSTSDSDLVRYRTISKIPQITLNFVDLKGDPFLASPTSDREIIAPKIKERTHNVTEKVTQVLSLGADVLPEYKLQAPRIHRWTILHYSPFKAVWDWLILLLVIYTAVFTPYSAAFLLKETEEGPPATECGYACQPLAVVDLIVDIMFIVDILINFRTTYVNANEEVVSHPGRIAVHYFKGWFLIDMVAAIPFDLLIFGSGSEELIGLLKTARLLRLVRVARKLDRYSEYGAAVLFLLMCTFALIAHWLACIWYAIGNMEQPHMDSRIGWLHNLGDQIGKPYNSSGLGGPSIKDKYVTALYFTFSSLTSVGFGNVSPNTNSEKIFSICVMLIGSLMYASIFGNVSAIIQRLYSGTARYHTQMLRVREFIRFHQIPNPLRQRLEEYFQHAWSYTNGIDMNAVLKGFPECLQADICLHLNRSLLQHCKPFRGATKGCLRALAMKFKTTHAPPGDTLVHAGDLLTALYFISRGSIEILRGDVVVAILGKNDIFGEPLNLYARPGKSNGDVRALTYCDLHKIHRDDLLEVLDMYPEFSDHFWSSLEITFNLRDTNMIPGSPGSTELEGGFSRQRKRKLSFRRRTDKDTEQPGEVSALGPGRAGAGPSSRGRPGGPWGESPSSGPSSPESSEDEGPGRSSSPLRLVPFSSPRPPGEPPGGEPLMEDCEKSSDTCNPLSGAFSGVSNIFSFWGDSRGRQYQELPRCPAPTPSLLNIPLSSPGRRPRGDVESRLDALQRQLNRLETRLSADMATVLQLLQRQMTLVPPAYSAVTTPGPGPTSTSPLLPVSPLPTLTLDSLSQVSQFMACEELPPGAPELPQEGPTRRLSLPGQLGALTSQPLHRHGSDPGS

ERK1/2 = settings: cell lines; cited from earlier work
[5] = tested on: models of head and neck SCC; settings: cited from earlier work

Which “recommended dose (RP2D)” value ([1]; i.v. days 1, 4, 8, 11, and 15 every 21 days, ≥4-hour infusion) does the source give for `O=C1Nc2cc3[nH]nc(-c4ccncc4)c3cc2CN1Cc1ccccc1` [KO-947] here?
The value was 8.5 mg/kg.

What about the “patients who experienced DLTs” value ([1]; schedule 1 cohort 5, 5.4 mg/kg, grade 3 QTc prolongation and grade 3 retinopathy) of the same compound?
The value was 2/6.

What about the DLTs ([1]; schedule 1 cohorts 1-4 (0.45-3.6 mg/kg), six patients) of the same compound?
Its DLTs is “no DLTs”.

What about the maximum administered dose ([1]; schedule 2, once weekly, 28-day cycle, 4-hour infusion) of the same compound?
Its maximum administered dose is 9.6 mg/kg.

What about the DLTs ([1]; schedule 2 cohort 9 (9.6 mg/kg), two patients of six) of the same compound?
Its DLTs is “DLT of QTc prolongation”.

What about the DLTs ([1]; schedule 2 cohorts 5-8 (4.8-7.2 mg/kg)) of the same compound?
The DLTs was “no DLTs”.

What about the maximum administered dose ([1]; schedule 3, 21-day cycle) of the same compound?
Its maximum administered dose is 11.3 mg/kg.

And the DLTs ([1]; schedule 3 cohort 3, 6.4 mg/kg)?
The DLTs was “One DLT of hypotension”.

And the DLTs ([1]; schedule 3 cohort 4 (8.5 mg/kg, n = 3))?
Its DLTs is “No DLTs”.

What about the DLTs ([1]; schedule 3 cohort 5 (11.3 mg/kg), one patient of six) of the same compound?
Its DLTs is “DLT of an infusion-related reaction”.

And the DLTs ([1]; schedule 3 cohorts 1 or 2 (3.6-4.8 mg/kg), six patients)?
Its DLTs is “no DLTs”.

What about the plasma concentration ([2]; 11.3 mg/kg, cohort 5 of schedule 3, 6-hour infusion, held for ∼4 hours) of the same compound?
Its plasma concentration is roughly 3600 ng/mL.

And the “dose proportionality of exposure, slope” value ([2]; after a single dose, noncompartmental analysis)?
The value was 1.2.

What about the accumulation ([2]; all dosing schedules) of the same compound?
The accumulation was “None to minimal accumulation”.

What about the half-life ([2]; human, plasma, intravenous) of the same compound?
The half-life was 6.5 to 24 h.

And the half-life ([2]; human, plasma, intravenous, 3.6 mg/kg)?
The half-life was roughly 6.65 h.

And the Cmax ([2]; human, plasma, intravenous, 3.6 mg/kg, highest Cmax, 1-hour infusion)?
Its Cmax is 3630 ng/mL.

And the Vd ([2]; in vivo)?
Its Vd is “moderate”.

And the “plasma CL” value ([2]; in vivo)?
The value was “moderate”.

What about the “time at which Cmax was achieved (near the end of the infusion)” value ([2]; schedules 2 and 3) of the same compound?
The value was roughly 4 h.

And the best overall response ([3]; all schedules)?
Its best overall response is “stable disease”.

What about the “complete or partial responses” value ([3]; all schedules) of the same compound?
The value was “No complete or partial responses”.

And the “patients discontinued owing to disease progression” value ([3]; schedule 3)?
The value was 67%.

What about the “stable disease as best overall response” value ([3]; schedule 3) of the same compound?
The value was 37%.

What about the “stable disease as best overall response” value ([3]; schedules 1 and 2) of the same compound?
The value was 15%.

And the IC50 [4]?
Its IC50 is 4.4 µM.

What about the “mean free Cmax relative to hERG IC50” value ([4]; overall study) of the same compound?
Its value is “about one-tenth”.

And the “inhibition of signaling following washout” value (ERK1/2)?
Its value is greater than 4 h.

And the antitumor response ([5]; 11q-AMP models of head and neck cancer)?
Its antitumor response is “Complete responses and tumor regression”.

What about the overall response rate ([5]; mouse models of head and neck SCC with 11q-AMP) of the same compound?
Its overall response rate is 56%.

What about the overall response rate ([5]; mouse models of head and neck SCC, 11q13WT) of the same compound?
Its overall response rate is 9%.
